The source of these data is ChEMBL document CHEMBL2406922, “Synthesis and Metabolic Studies of Host Directed Inhibitors for Anti Viral Therapy” (ACS Med Chem Lett, 2013).

A value given as a limit tells only on which side of the number the result lay.

A word on the EC50: it is the concentration that produces a half-maximal response. What is called solubility is how much of the substance goes into solution per volume. As a reminder, the half-life is the time needed for the level to fall by half in the phase considered.

A short description of series [1]: Antiviral activity against Measles virus Edmonston infected in african green monkey Vero cells after 20 hrs by luciferase reporter gene assay. It is filed as functional, cell-based, Measles virus strain Edmonston. The note with it: Measles morbillivirus. A digest of the protocol: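 Cells seeded at 3×10^4/well and incubated 20 h, then infected with Renilla luciferase-expressing recombinant MeV-Edmonston (recMeV-ren) at MOI 0.2 TCID50/cell. Luciferase substrate added 28 h post-infection; bioluminescence read to quantify reporter expression.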
On the technique in general: In a reporter assay the amount or activity of a reporter protein is the signal.

The test system of series [2] is Influenza A virus. As to the kind of experiment: Antiviral activity against Influenza A virus WSN/1933 (H1N1) infected in human 293T cells after 20 hrs by luciferase reporter gene assay. It is filed as functional, organism-based. Particulars: A/WSN/1933(H1N1), HEK-293T. A digest of the protocol:
(§1)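 293T cells were transfected with an IAV firefly-luciferase minigenome reporter plasmid (1 µg/10^5 cells), cryopreserved 28 h post-transfection, thawed, and seeded at 3×10^4 cells/well. After 20 h they were infected with TPCK-trypsin-activated IAV (MOI 0.1 pfu/cell). Luciferase bioluminescence was read 28 h post-infection after adding Bright-Glo or Dual-Glo substrate.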

The subject of series [3] is Respiratory syncytial virus. As to the kind of experiment: Antiviral activity against Respiratory syncytial virus by firefly luciferase reporter gene assay. Format: functional, organism-based. The note with it: human respiratory syncytial virus.
Series [4] has as its system Influenza A virus. The series can be described thus: Antiviral activity against Influenza A virus A/Aichi/1968(H3N2) by firefly luciferase reporter gene assay. It is filed as functional, organism-based. The essentials:
as §1

The subject of series [5] is Influenza A virus. The series can be described thus: Antiviral activity against Influenza A virus A/sw/Texas/2009(H1N1) virus by firefly luciferase reporter gene assay. Format: functional, organism-based. A digest of the protocol:
as §1

Series [6] in a line: Solubility of the compound at pH 7.4. Format: physicochemical. Particulars: buffer.
The test system of series [7] is Liver. As to the kind of experiment: (§2) Half life in human liver S9 fraction. Format: ADME, subcellular. The note with it: s9.
Series [8] can be described thus: Half life in hamster liver S9 fraction. Format: ADME, subcellular. Particulars: cricetinae.
Series [9] in a line: as §2. Format: ADME, subcellular. The note with it: liver S9 fraction.

Regarding `CCN(Cc1nc(-c2ccccc2)c(-c2ccccc2)n1C)c1ccccc1`, the concentration for a half-maximal effect (EC50) in [1] and in [2] was 10 µM in each case.

As to `CCOC(=O)Cn1c(-c2nonc2NC(=O)c2ccccc2F)nc2ccccc21`, the EC50 in series [3] came out at 0.14 µM; in series [4], 0.05 µM; in [1], 0.023 µM; in [5], 0.1 µM; in [2], 0.012 µM.

For `Cn1c(S(=O)(=O)Cc2ccc(F)cc2)nc(-c2ccc(F)cc2)c1-c1cccnc1`, the EC50 in series [1] and in series [2] was above 10 µM each time.

`CN(Cc1nc(-c2ccccc2)c(-c2ccccc2)n1C)c1ccccc1C(=O)O` yielded a solubility in [6] above 300 µg/mL. For the same molecule, the 50% effective concentration (EC50) in series [1] and in [2] was 3 µM each time.

The molecule `Cn1c(S(=O)(=O)Nc2ccccc2)nc(-c2ccccc2)c1-c1ccccc1` had a t1/2 in series [7] of 27 min. The EC50 in series [1] and in [2] was above 10 µM each time. Besides, the half-life in series [8] is below 2.5 min.

`Cn1c(S(=O)(=O)C(F)(F)c2ccccc2)nc(-c2ccccc2)c1-c1ccccc1`: the concentration giving a half-maximal response (EC50) in series [1] and in series [2] was above 10 µM throughout.

As to `CN(Cc1nc(-c2ccccc2)c(-c2ccccc2)n1C)c1ccc(O)cc1`, the EC50 in series [1] and in series [2] was 10 µM throughout.

As for `Nc1ccc(C(=O)Cn2c(-c3nccnc3NC(=O)c3ccccc3)nc3ccccc32)cc1`, the EC50 in series [1] and in [2] was above 10 µM in each case.

For the molecule `O=C(Nc1nonc1-c1nc2ccccc2[nH]1)c1ccccc1F`, the half-maximal effective concentration (EC50) in series [1] and in [2] was above 10 µM throughout.

Take `Cn1c(C(O)Cc2ccccc2)nc(-c2ccccc2)c1-c1ccccc1` (stereo unspecified): the EC50 in [1] and in series [2] was above 10 µM throughout.

For `Nc1ccc(C(=O)Cn2c(-c3nonc3NC(=O)c3ccccc3F)nc3ccccc32)cc1`, the values for the concentration giving a half-maximal response (EC50) in [1] and in [2] were 0.4 µM and 0.7 µM, respectively.

As for `Cn1c(SCc2ccccc2)nc(-c2ccccc2)c1-c1ccccc1`, in [7], the t1/2 was 15 min. The EC50 in [1] worked out at 6 µM; in [2], 0.4 µM. In series [8], the half-life was 3 min.

As for `Cn1c(S(=O)(=O)C(F)(F)c2ccc(F)cc2)nc(-c2ccc(F)cc2)c1-c1ccc(F)cc1`, in [7], the t1/2 was above 90 min. In addition, the EC50 in series [1] and in [2] was above 10 µM each time. In [8], the half-life was 54 min.

Turning to `CN(Cc1nc(-c2ccccc2)c(-c2ccccc2)n1C)c1ccccn1`, the half-maximal effective concentration (EC50) in series [1] and in series [2] was 10 µM throughout.

Regarding `O=S(=O)(Cc1ccccc1)c1nc(-c2ccccc2)c(-c2ccccc2)[nH]1`, the t1/2 in series [7] is 14 min. Further, the EC50 in series [1] and in [2] was above 10 µM throughout. The half-life in [8] was below 2.5 min.

Regarding `Cn1c(S(=O)(=O)Cc2ccc(F)cc2)nc(-c2ccc(F)cc2)c1-c1ccc(F)cc1`, in [7], the t1/2 is listed as below 2.5 min. Moreover, the concentration for a half-maximal effect (EC50) in series [1] and in series [2] was above 10 µM in each case. The half-life in series [8] is below 2.5 min.

As for `Cn1c(S(=O)(=O)Cc2cccnc2)nc(-c2ccccc2)c1-c1ccccc1`, the EC50 in [1] was 9 µM; in [2] it was above 10 µM.

As to `Cn1c(S(=O)(=O)Cc2ccc(F)cc2)nc(-c2ccc(F)cc2)c1-c1ccncc1`, the EC50 in [1] and in [2] was above 10 µM each time.

As for `Cn1cc(NC(=O)c2ccccc2F)c(-c2nc3ccccc3[nH]2)n1`, the EC50 in series [1] and in series [2] was above 10 µM throughout.

Turning to `Cn1c(C(=O)Cc2ccccc2)nc(-c2ccccc2)c1-c1ccccc1`, the t1/2 in [7] is recorded as above 90 min. For the same molecule, the values for the EC50 in series [1] and in series [2] were above 10 µM and 10 µM, respectively. The same molecule returned a half-life in series [8] of 5 min.

In series [6], `CN(Cc1nc(-c2ccccc2)c(-c2ccccc2)n1C)c1ccccc1` had a solubility below 15 µg/mL. This molecule yielded a t1/2 in series [7] of 165 min. For the same molecule, the concentration for a half-maximal effect (EC50) was found to be 0.91 µM in [1] and 0.88 µM in [2]. This molecule showed a half-life in [8] below 5 min.

For `Cn1c(S(=O)(=O)Cc2ccccc2)nc(-c2ccccc2)c1-c1ccccc1`, the values for the half-life in series [9] and in series [8] were 2 min and below 2.5 min, respectively. Further, the values for the EC50 in series [1] and in [2] were 4 µM and 0.3 µM, respectively.

`O=S(=O)(Cc1ccccc1)c1nc(-c2ccccc2)c(-c2ccccc2)n1Cc1ccccc1`: the EC50 in [1] was above 10 µM; in series [2], 10 µM.

As for `C=CCn1c(S(=O)(=O)Cc2ccc(F)cc2)nc(-c2ccccc2)c1-c1ccccc1`, the 50% effective concentration (EC50) is 4.6 µM in series [1] and 4.2 µM in series [2].

Regarding `Cn1c(C(=O)Nc2ccccc2[N+](=O)[O-])nc(-c2ccccc2)c1-c1ccccc1`, the values for the EC50 in series [1] and in series [2] were 9 µM and 6 µM, respectively.

`CCOC(=O)Cn1c(-c2ncsc2NC(=O)c2c(F)cccc2F)nc2ccccc21`: the EC50 in [1] and in [2] was 10 µM throughout.

Take `Cn1c(S(=O)(=O)Cc2ccncc2)nc(-c2ccccc2)c1-c1ccccc1`: the EC50 in [1] and in series [2] was above 10 µM in each case.

Consider `C#CCn1c([S+](=O)([O-])Cc2ccc(F)cc2)nc(-c2ccccc2)c1-c1ccccc1`, for which the EC50 in series [3] worked out at 0.45 µM; in [4], 0.92 µM; in series [1] it was 0.74 µM; in series [5], 0.2 µM; in series [2], 0.5 µM. The t1/2 in [7] came out at 19 min. The molecule also registered a half-life in [8] below 2.5 min.

Turning to `Cn1c(CCc2ccccc2)nc(-c2ccccc2)c1-c1ccccc1`, the EC50 in [1] came out at 6 µM; in series [2], 10 µM.

`Cn1c(CN(Cc2ccccc2)c2ccccc2)nc(-c2ccccc2)c1-c1ccccc1`: the EC50 in series [1] and in series [2] was above 10 µM each time.

On to `CC(C)n1c(-c2csc(NC(=O)c3c(F)cccc3F)n2)nc2ccccc21`, for which the EC50 amounted to 10 µM in [1] and 4 µM in series [2].

Consider `Cn1c(C(=O)Nc2ccccc2F)nc(-c2ccccc2)c1-c1ccccc1`, for which the results for the concentration for a half-maximal effect (EC50) in series [1] and in [2] were 9 µM and 10 µM, respectively.

Regarding `COc1ccc(-n2c(SC(C)C(=O)Nc3ccc(C)cc3Cl)nc3ccccc32)cc1` (stereo unspecified), the values for the EC50 in series [3] and in series [5] were 0.07 µM and 0.04 µM, respectively.

Regarding `CCn1c(S(=O)(=O)Cc2ccccc2)nc(-c2ccccc2)c1-c1ccccc1`, the EC50 amounted to 1 µM in series [1] and 2 µM in series [2].

For the molecule `O=C(O)Cn1c(-c2csc(NC(=O)c3c(F)cccc3F)n2)nc2ccccc21`, the EC50 in series [1] and in series [2] was above 10 µM throughout.
